Experimental data of several laboratories.
Each line is one published result; the experiments were not run side by side.
Target: Peripheral plasma membrane protein CASK (CASK, Homo sapiens, UniProt O14936)
Residues used in one study (O14936 1-926): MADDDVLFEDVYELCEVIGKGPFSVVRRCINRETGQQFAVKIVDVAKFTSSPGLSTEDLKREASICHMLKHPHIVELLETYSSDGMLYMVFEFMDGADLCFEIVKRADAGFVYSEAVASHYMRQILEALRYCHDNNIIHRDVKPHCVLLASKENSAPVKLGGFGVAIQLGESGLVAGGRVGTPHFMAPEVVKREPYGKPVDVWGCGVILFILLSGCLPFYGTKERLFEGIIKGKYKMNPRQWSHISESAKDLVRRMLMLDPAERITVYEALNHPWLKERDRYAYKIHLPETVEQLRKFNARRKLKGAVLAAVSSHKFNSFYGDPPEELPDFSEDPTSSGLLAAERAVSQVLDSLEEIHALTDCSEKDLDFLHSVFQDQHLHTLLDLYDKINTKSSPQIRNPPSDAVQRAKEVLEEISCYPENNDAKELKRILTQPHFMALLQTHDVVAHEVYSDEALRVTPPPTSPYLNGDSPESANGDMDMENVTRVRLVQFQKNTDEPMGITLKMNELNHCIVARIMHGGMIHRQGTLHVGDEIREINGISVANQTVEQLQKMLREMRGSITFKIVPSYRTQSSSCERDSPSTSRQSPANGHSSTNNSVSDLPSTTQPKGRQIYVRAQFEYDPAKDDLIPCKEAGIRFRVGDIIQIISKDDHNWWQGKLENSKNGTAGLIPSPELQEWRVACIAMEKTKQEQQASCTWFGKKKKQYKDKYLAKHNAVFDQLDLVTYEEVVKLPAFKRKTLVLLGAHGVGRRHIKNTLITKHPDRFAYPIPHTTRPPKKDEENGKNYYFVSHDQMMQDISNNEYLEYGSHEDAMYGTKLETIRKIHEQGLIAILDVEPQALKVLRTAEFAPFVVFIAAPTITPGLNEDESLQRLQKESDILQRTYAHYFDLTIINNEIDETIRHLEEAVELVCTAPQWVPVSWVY

Compound | test | conditions | remaining binding [%]
CC1CCCN1c1nccc(-c2cnn3ncccc23)n1 (stereo not drawn) | binding, competition with immobilised ligand | 1 µM | 100
N#CC1(c2ccccn2)CCN(Cc2cc(C(=O)N3CCCC3)c(=O)n3ccccc23)CC1 | cell-free assay, competition with immobilised ligand | 1 µM | 100
COc1ncc2cc3ccccc3nc2c1C#N | cell-free assay, competition with immobilised ligand | 5 µM | 99
C=CC(=O)N1CCC(C(=O)NCC(=O)N2CCN(c3nc(-c4cnc(N)nc4C(F)F)nc(N4CCOCC4)n3)CC2)CC1 | binding, competition with immobilised ligand | 1 µM | 69
COc1cnc(Nc2cccc(S(N)(=O)=O)c2)nc1N1CCN(c2ccccc2)CC1 | binding, competition with immobilised ligand | 1 µM | 95
Cc1cnc(Nc2ccc(C(=O)N3CCC(N4CCCC4)CC3)cc2)nc1-c1cc2ccccc2s1 | binding, competition with immobilised ligand | 1 µM | 100
FC(F)(F)Oc1cccc(-c2cnc3ccc(-c4ccncc4)nn23)c1 | cell-free assay, competition with immobilised ligand | 5 µM | 50
Cn1nc(C(F)(F)F)cc1-c1cnc(N2CCc3cc(S(=O)(=O)Nc4c(F)cc(Cl)cc4F)cc(N4CCCC4=O)c32)nc1 | cell-free assay, competition with immobilised ligand | 1 µM | 77
N[C@H]1CCN(c2nccc(-c3cnn4ncccc34)n2)C1 | binding, competition with immobilised ligand | 1 µM | 100
CSc1cccnc1N1CCN(Cc2nc3ccccc3[nH]2)CC1 | cell-free assay, competition with immobilised ligand | 1 µM | 100
F[C@@H]1CCN(c2nccc(-c3cnn4ncccc34)n2)C1 | binding | 1 µM | 100
c1cncc(-c2cccc(Nc3nccc(NC4CCCCC4)n3)c2)c1 | binding, competition with immobilised ligand | 10 µM | 76
O=C(O)[C@@H]1[C@@H](Cn2nnc3ccccc3c2=O)CC[C@H]1C(=O)c1ccc(OCCC2CCOCC2)cc1 | cell-free assay, competition with immobilised ligand | 1 µM | 100
CN(C)c1ncc(F)c(-c2cnn3ncccc23)n1 | binding, competition with immobilised ligand | 1 µM | 79
O=C(c1ccc(Nc2nccc(-c3cc4ccccc4s3)n2)cc1)N1CCC(N2CCCC2)CC1 | binding, competition with immobilised ligand | 1 µM | 85
CN(c1nccc(-c2cnn3ncccc23)n1)C1CC1 | binding | 1 µM | 100
O=C(NCCCN1CCOCC1)c1ccc(Nc2nccc(-c3cc4ccccc4s3)n2)cc1 | binding, competition with immobilised ligand | 1 µM | 100
Cc1c(NC(=O)c2cc(C(N)=O)nc3cc(F)ccc23)c(C(F)(F)F)nn1Cc1ccc(C#N)cc1 | cell-free assay, competition with immobilised ligand | 1 µM | 71
C[C@@H]1CCN(c2nccc(-c3cnn4ncccc34)n2)C1 | binding | 1 µM | 84
FC(F)(F)c1ccc2c(c1)nc(-c1cccnc1)n2C1CC1 | cell-free assay, competition with immobilised ligand | 1 µM | 100
O=C(NCC1CCOCC1)c1n[nH]cc1NC(=O)c1c(F)cccc1F | binding, competition with immobilised ligand | 1 µM | 61
